The record followed here is ChEMBL document CHEMBL1146622, “Synthesis and biological evaluation of a novel phenyl substituted sydnone series as potential antitumor agents” (2003).

Format in all cases: functional, Homo sapiens
One experiment relates to NCI-H460. Kind of experiment: In vitro antitumor activity determined against NCI-H460 cells expressed as percent of growth of the treated cells compared to untreated cells. Also on record: concentration or dose not given beside the values. A digest of the protocol:
(§1)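 NCI 3-cell-line prescreen (MCF7 breast, NCI-H460 lung, SF-268 CNS). Cells inoculated and incubated in microtiter plates, then exposed to test agent at a single concentration for 48 h. Alamar blue end-point read-out. Value is percent growth of treated cells relative to untreated cells.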

The next experiment relates to SF-268. Nature of the experiment: In vitro antitumor activity determined against SF-268 cells expressed as percent of growth of the treated cells compared to untreated cells. Further details: concentration or dose not given beside the values. A digest of the protocol: as §1
Experiment [1] deals with MCF7S. Kind of experiment: In vitro antitumor activity determined against MCF-7 cells (breast) expressed as percent of growth of the treated cells compared to untreated cells. An outline of the steps: as §1
For experiment [2], the system named is MCF7S. Nature of the experiment: In vitro antitumor activity determined against MCF-7 cells expressed as percent of growth of the treated cells compared to untreated cells. Further details: concentration or dose not given beside the values. An outline of the steps: as §1

Structures are written as SMILES.

In the case of `O=[N+]([O-])c1cc(-[n+]2cc([O-])on2)ccc1Cl`, the Cell growth with NCI-H460 is 91%; in the experiment on SF-268 it was 9%; with MCF7S [1] it was 44%.
With `O=[N+]([O-])c1cc(-[n+]2cc([O-])on2)ccc1N1CCC1`, the Cell growth came to 75% in the experiment on MCF7S [2], 95% in the experiment with NCI-H460 and 95% in the experiment on SF-268.
Take `O=[N+]([O-])c1cc(-[n+]2cc([O-])on2)ccc1N1Cc2ccccc2C1`: the Cell growth worked out at 75% in the experiment with MCF7S [2], 76% with NCI-H460 and 95% in the experiment with SF-268.
For the molecule `CCN(CC)c1ccc(-[n+]2cc([O-])on2)cc1[N+](=O)[O-]`, the Cell growth in the experiment on MCF7S [2] is given as 85%; in the experiment on NCI-H460 it was 92%; in the experiment with SF-268, 95%.
In the same order, the values of `O=[N+]([O-])c1cc(-[n+]2cc([O-])on2)ccc1F` are 0%, 0% and 0%.
In the same order, the values of `O=[N+]([O-])c1cc(-[n+]2cc([O-])on2)ccc1N1CCc2ccccc21` are 82%, 87% and 96%.
